According to ChEMBL document CHEMBL5344483, “Design and synthesis of novel chloropyridazine hybrids as promising anticancer agents acting by apoptosis induction and PARP-1 inhibition through a molecular hybridization strategy” (RSC Med Chem, 2024):
Calls of active or inactive are those of the source. The calls are words filed in the database; no cut-off is given here.

Experiments:
[1] = system: HNO 97 cell line; assay: Anticancer activity against human HNO97 cells assessed as growth inhibition at 100 microg/mL by SRB assay relative to control; type: functional; settings: read-out: GI
How it was run: (§1)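 Cells seeded at 3×10^3 per well and allowed to attach for 24 h. Treated with 100 µg/mL compound for 48 h, triplicate wells, with a 1% v/v DMSO vehicle control. Fixed in 20% TCA, stained with 0.4% SRB, and OD read at 570 nm. Survival fraction is treated OD/control OD.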

[2] = system: FaDu; assay: Anticancer activity against human FaDu cells assessed as growth inhibition at 100 microg/mL by SRB assay relative to control; type: functional; settings: read-out: GI; how it was run: as §1
[3] = system: MCF7; assay: Anticancer activity against human MCF7 cells assessed as growth inhibition at 100 microg/mL by SRB assay relative to control; type: functional; settings: read-out: GI; how it was run: as §1
[4] = system: SK-BR-3; assay: Anticancer activity against human SK-BR-3 cells assessed as growth inhibition at 100 microg/mL by SRB assay relative to control; type: functional; settings: read-out: GI; how it was run: as §1
[5] = system: MDA-MB-468; assay: Anticancer activity against human MDA-MB-468 cells assessed as growth inhibition at 100 microg/mL by SRB assay relative to control; type: functional; settings: read-out: GI; how it was run: as §1
[6] = system: Huh-7; assay: Anticancer activity against human Huh-7 cells assessed as growth inhibition at 100 microg/mL by SRB assay relative to control; type: functional; settings: read-out: GI; how it was run: as §1
[7] = system: A-375; assay: Anticancer activity against human A-375 cells assessed as growth inhibition at 100 microg/mL by SRB assay relative to control; type: functional; settings: read-out: GI; how it was run: as §1
[8] = system: HCT-116; assay: Anticancer activity against human HCT-116 cells assessed as growth inhibition at 100 microg/mL by SRB assay relative to control; type: functional; settings: read-out: GI; how it was run: as §1
[9] = system: NCI-H460; assay: Anticancer activity against human NCI-H460 cells assessed as growth inhibition at 100 microg/mL by SRB assay relative to control; type: functional; settings: read-out: GI; how it was run: as §1
[10] = system: A549; assay: Anticancer activity against human A549 cells assessed as growth inhibition at 100 microg/mL by SRB assay relative to control; type: functional; settings: read-out: GI; how it was run: as §1
[11] = system: HeLa; assay: Anticancer activity against human HeLa cells assessed as growth inhibition at 100 microg/mL by SRB assay relative to control; type: functional; settings: read-out: GI; how it was run: as §1
[12] = Cytotoxicity against human HSF (VGS) cells assessed as growth inhibition at 100 microg/mL by SRB assay relative to control; type: toxicity, cell-based; settings: at 100 µg/mL, read-out: GI
[13] = system: HNO 97 cell line; assay: Cytotoxicity against human HNO97 cells by SRB assay; type: functional, cell-based
How it was run: (§2)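 Cells seeded at 3×10^3 per well and allowed to attach for 24 h. Exposed to […], 12.5, 25 and 50 µg/mL for 48 h, triplicate wells per concentration, with a 1% v/v DMSO vehicle. Fixed in 20% TCA, stained with 0.4% SRB, and OD read at 570 nm. IC50 from sigmoidal dose-response fit of survival fraction (treated/control OD).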

[14] = system: FaDu; assay: Cytotoxicity against human FaDu cells by SRB assay; type: functional, cell-based; how it was run: as §2
[15] = system: MDA-MB-468; assay: Cytotoxicity against human MDA-MB-468 cells by SRB assay; type: functional, cell-based; how it was run: as §2
[16] = system: HNO 97 cell line; assay: Induction of cell cycle arrest in human HNO97 cells assessed as cell population at G0-G1 phase by flow cytometry (reference value: 63.31%); type: functional
[17] = system: HNO 97 cell line; assay: Induction of cell cycle arrest in human HNO97 cells assessed as cell population at G2-M phase by flow cytometry (reference value: 2.42%); type: functional
[18] = system: HNO 97 cell line; assay: Induction of apoptosis in human HNO97 cells assessed as measuring fold increase in p53 protein expression level by sandwiched immunoassay relative to control; type: functional
How it was run: (§3)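 Sandwich ELISA on antibody-precoated wells. Sample incubated 1 h at 37 °C, then biotin-conjugated detection antibody 1 h at 37 °C, then avidin-HRP 30 min at 37 °C, with washes between steps. TMB substrate 10–20 min at 37 °C in the dark, stopped with sulphuric acid, read at 450 nm. Duplicate readings, zero-standard subtracted, quantified against a 7-point standard curve.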

[19] = system: HNO 97 cell line; assay: Induction of apoptosis in human HNO97 cells assessed as measuring fold increase in Bax protein expression level by sandwiched immunoassay relative to control; type: functional; how it was run: as §3
[20] = system: HNO 97 cell line; assay: Induction of apoptosis in human HNO97 cells assessed as measuring fold increase in caspase-3 protein expression level by sandwiched immunoassay relative to control; type: functional; how it was run: as §3
[21] = system: HNO 97 cell line; assay: Induction of apoptosis in human HNO97 cells assessed as measuring fold increase in caspase-6 protein expression level by sandwiched immunoassay relative to control; type: functional; how it was run: as §3
[22] = system: HNO 97 cell line; assay: Induction of apoptosis in human HNO97 cells assessed as measuring fold decrease in Bcl-2 protein expression level by sandwiched immunoassay relative to control; type: functional; how it was run: as §3
[23] = system: HNO 97 cell line; assay: Induction of apoptosis in human HNO97 cells assessed as measuring fold decrease in CK 18 protein expression level by sandwiched immunoassay relative to control; type: functional; how it was run: as §3
[24] = target: Poly [ADP-ribose] polymerase 1 (Homo sapiens, UniProt P09874); assay: Inhibition of human PARP-1 in MDA-MB-231 cells assessed as accumulation of cleaved PARP-1 by immunoblot analysis; type: cell-based
How it was run: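 Drug-treated cells lysed and protein measured by BCA. Lysate (30 µg) separated by SDS-PAGE and transferred to PVDF. Probed with anti-PARP1 primary antibody (1:1000), then HRP-conjugated secondary (1:10,000), with alpha-tubulin as loading probe. Detected by ECL. Blots representative of at least three independent experiments.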

[25] = system: MDA-MB-231; assay: Antiproliferative activity against human MDA-MB-231 cells assessed as reduction in cell growth by coomassie Brilliant Blue staining based analysis; type: functional
[26] = system: HNO 97 cell line; assay: Induction of cell cycle arrest in human HNO97 cells assessed as cell population at S phase by flow cytometry (reference value: 34.27%); type: functional

Poly [ADP-ribose] polymerase 1, sequence (P09874 whole entry): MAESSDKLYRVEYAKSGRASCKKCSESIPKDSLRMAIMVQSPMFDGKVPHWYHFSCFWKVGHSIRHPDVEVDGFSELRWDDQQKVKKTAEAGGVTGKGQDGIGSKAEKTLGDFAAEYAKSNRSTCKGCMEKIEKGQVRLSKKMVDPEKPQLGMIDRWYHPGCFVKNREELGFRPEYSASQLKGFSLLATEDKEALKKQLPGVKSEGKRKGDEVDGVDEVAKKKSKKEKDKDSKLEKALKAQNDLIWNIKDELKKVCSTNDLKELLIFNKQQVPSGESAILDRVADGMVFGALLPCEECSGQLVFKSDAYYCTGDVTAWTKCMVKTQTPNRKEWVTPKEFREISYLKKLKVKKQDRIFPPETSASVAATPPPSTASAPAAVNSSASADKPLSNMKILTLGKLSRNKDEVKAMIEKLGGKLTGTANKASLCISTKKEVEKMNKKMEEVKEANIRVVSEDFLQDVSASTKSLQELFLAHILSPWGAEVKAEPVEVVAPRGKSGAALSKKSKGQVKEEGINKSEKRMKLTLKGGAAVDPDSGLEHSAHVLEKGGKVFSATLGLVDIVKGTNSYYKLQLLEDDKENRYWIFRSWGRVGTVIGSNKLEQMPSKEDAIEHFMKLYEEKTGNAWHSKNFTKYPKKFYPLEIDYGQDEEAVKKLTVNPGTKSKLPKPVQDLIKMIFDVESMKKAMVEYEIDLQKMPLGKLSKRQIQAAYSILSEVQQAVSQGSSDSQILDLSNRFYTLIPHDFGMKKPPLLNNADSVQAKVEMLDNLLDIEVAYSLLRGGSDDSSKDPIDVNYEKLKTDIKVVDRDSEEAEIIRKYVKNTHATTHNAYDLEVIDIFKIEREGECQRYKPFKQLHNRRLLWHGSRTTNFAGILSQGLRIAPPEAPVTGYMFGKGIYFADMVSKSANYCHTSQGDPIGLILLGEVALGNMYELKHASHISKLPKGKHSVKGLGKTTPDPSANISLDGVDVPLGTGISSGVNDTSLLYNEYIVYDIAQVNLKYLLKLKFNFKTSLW

| SMILES | inhibition of growth at 100 µg/mL [1] [%] | inhibition of growth at 100 µg/mL [2] [%] | inhibition of growth at 100 µg/mL [3] [%] | inhibition of growth at 100 µg/mL [4] [%] | inhibition of growth at 100 µg/mL [5] [%] | inhibition of growth at 100 µg/mL [6] [%] | inhibition of growth at 100 µg/mL [7] [%] | inhibition of growth at 100 µg/mL [8] [%] | inhibition of growth at 100 µg/mL [9] [%] | inhibition of growth at 100 µg/mL [10] [%] | inhibition of growth at 100 µg/mL [11] [%] | inhibition at 100 microg/mL [12] [%] | IC50 [13] [µM] | IC50 [14] [µM] | IC50 [15] [µM] | fold change (FC) [18] | fold change (FC) [19] | fold change (FC) [20] | fold change (FC) [21] | Activity [25] | further results |
| --- | --- | --- | --- | --- | --- | --- | --- | --- | --- | --- | --- | --- | --- | --- | --- | --- | --- | --- | --- | --- | --- |
| Nc1ccc(C(=O)/C=C/c2ccc(Oc3ccc(Cl)nn3)cc2)cc1 | 89.1 | 86.7 | 67.9 | 77.5 | 95 | 73.9 | 56.1 | 66.9 | 61.3 | 66.5 | 82.3 | 68.1 | 12.2 | 27 | 11.4 | 3.9 | 14.9 | 7.55 | 9.76 | Active | Activity [16]: 83.28%; Activity [17]: 1.05%; fold change (FC) [22]: 0.59; fold change (FC) [23]: 0.54; inhibition [24]: Active; Activity [26]: 15.66% |
| O=C(/C=C/c1ccc(Oc2ccc(Cl)nn2)cc1)c1ccc(OCc2ccc(Cl)cc2Cl)cc1 | 83.3 | 81.6 | 54.4 | 60.9 | 84.2 | 67.8 | 70.5 | 75.1 | 52.4 | 65 | 55 | 50.7 | 11.1 | 60.6 | 21.5 | 5.75 | 11.54 | 8.7 | 9.79 | Active | Activity [16]: 66.3%; Activity [17]: 8.57%; fold change (FC) [22]: 0.66; fold change (FC) [23]: 0.5; Activity [26]: 25.13% |
| CC(=O)Nc1ccc(C(=O)/C=C/c2ccc(Oc3ccc(Cl)nn3)cc2)cc1 | 85.5 | 86.5 | 75 | 71.3 | 89.7 | 77.5 | 71.7 | 54.5 | 63.3 | 69.3 | 62.9 | 70.2 | 21.6 | 30.6 | 81.5 | – | – | – | – | Active | inhibition [24]: Active |
| CC(=O)Nc1cccc(C(=O)/C=C/c2ccc(Oc3ccc(Cl)nn3)cc2)c1 | 83.7 | 66.3 | 68.7 | 55.5 | 91.1 | 70.8 | 73 | 77.8 | 69.6 | 71.5 | 73.9 | 70 | 13 | – | 30.1 | 7.01 | 18.26 | 9.44 | 10.49 | Active | fold change (FC) [22]: 0.65; fold change (FC) [23]: 0.43; inhibition [24]: Active |
